Measured values reported in ChEMBL document CHEMBL3745678, “Novel β-Carboline/Hydroxamic Acid Hybrids Targeting Both Histone Deacetylase and DNA Display High Anticancer Activity via Regulation of the p53 Signaling Pathway” (J Med Chem, 2015).
One block for each compound: values may come before it. Calls of active or inactive are those of the source. The rule behind the calls is not given here.

How the values were obtained:
[1] = Antiproliferative activity against human HCT116 cells assessed as cell viability after 48 hrs by MTT assay; assay type: functional, cell-based, HCT-116; details: for IC50: Homo sapiens, HCT-116, 48 h
Histone deacetylase = test: Inhibition of HDAC in human HeLa cell nuclear extract using Boc-Lys (Ac)-AMC as substrate after 60 mins by fluorometric analysis; assay type: cell-based
[2] = Antiproliferative activity against human SW620 cells assessed as cell viability after 48 hrs by MTT assay; assay type: functional, cell-based; details: SW-620, 48 h
HCT-116 [3] = test: Induction of DNA damage in human HCT116 cells assessed as histone H2AX phosphorylation at S139 at 20 uM after 12 hrs by western blot analysis; assay type: functional, cell-based
Method in brief: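 HCT116 cells treated for 12 h, then lysed on ice in PBS with 1% Nonidet P-40, 0.5% sodium deoxycholate, 0.1% SDS and protease inhibitors. Up to 50 µg protein run on SDS-PAGE and blotted to PVDF. Probed overnight at 4 °C with anti-H2AX S139ph, with ECL detection. Band intensity scanned relative to β-actin, three separate experiments.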

LoVo = test: Antiproliferative activity against human LoVo cells assessed as cell viability after 48 hrs by MTT assay; assay type: functional, cell-based
[4] = target: T1, Protein deacetylase HDAC6 (Homo sapiens, UniProt Q9UBN7); test: Inhibition of recombinant human HDAC6 using Boc-Lys (Ac)-AMC as substrate after 60 mins by fluorometric analysis
T1 sequence (Q9UBN7 whole entry): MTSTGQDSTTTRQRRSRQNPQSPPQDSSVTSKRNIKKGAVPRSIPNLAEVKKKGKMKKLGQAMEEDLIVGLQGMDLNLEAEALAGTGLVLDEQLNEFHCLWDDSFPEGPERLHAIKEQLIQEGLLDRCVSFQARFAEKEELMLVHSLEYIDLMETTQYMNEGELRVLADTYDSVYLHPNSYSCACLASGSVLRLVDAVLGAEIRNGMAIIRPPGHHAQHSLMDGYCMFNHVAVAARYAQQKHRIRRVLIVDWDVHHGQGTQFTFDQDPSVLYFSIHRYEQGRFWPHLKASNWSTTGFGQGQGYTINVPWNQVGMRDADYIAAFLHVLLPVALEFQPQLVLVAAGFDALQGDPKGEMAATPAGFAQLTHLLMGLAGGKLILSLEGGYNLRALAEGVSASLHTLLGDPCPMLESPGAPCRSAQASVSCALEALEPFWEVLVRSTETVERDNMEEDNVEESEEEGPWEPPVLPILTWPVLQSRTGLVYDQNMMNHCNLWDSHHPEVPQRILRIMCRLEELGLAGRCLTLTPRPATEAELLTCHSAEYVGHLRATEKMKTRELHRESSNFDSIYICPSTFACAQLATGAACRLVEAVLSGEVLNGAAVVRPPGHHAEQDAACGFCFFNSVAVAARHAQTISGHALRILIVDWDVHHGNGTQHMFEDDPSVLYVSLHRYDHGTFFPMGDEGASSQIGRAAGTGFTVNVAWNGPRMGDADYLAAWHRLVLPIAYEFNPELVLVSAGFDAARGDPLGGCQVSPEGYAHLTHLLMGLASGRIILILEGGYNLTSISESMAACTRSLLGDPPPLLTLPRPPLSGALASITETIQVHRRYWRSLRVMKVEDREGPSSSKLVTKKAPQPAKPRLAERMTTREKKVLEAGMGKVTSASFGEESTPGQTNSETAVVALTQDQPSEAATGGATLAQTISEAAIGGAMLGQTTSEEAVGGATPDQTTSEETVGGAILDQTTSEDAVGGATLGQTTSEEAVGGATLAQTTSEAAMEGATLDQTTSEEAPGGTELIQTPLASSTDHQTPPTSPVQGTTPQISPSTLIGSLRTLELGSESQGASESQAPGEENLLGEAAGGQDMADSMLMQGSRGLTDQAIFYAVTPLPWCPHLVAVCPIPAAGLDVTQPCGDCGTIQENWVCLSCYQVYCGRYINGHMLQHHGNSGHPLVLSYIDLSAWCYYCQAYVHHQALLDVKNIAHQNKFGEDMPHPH

Histone deacetylase 8 = target: T2, Histone deacetylase 8 (Homo sapiens, UniProt Q9BY41); test: Inhibition of recombinant human HDAC8 using Boc-Lys (Ac)-AMC as substrate after 60 mins by fluorometric analysis
T2 sequence (Q9BY41 whole entry): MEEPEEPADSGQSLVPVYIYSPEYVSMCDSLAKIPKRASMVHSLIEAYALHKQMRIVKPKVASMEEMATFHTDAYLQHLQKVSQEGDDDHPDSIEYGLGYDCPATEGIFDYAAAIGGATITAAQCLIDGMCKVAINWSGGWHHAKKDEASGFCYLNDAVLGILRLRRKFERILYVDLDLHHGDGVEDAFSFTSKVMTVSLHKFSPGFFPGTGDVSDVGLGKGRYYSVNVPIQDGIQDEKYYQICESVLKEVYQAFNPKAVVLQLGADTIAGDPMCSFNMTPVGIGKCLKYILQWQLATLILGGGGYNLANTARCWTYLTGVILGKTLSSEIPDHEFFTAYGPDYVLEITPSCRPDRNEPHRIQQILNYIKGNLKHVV

[5] = target: Cellular tumor antigen p53 (Homo sapiens) (UniProt P04637); test: Induction of p53 activation in human HCT116 cells assessed as upregulation of p21 expression at 1 to 5 uM after 12 hrs by western blot analysis; assay type: cell-based; details: HCT-116
Cellular tumor antigen p53 (Homo sapiens), sequence (P04637 whole entry, looked up): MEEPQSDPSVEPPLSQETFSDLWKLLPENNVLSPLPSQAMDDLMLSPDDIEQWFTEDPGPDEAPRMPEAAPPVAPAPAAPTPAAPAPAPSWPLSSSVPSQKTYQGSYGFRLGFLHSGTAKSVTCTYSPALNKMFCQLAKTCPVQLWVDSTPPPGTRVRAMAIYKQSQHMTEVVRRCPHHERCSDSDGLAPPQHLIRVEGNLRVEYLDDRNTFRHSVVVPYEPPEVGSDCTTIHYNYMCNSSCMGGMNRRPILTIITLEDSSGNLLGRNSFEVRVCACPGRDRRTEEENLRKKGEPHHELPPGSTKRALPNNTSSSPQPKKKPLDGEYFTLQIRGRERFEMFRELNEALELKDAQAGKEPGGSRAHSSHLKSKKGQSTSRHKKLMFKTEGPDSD
Method in brief: (§1)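 HCT116 cells exposed 12 h to compound or vehicle, then lysed on ice in PBS with 1% NP-40, 0.5% deoxycholate, 0.1% SDS and protease inhibitors. Up to 50 µg protein run on SDS-PAGE and immunoblotted for phospho-p53 (Ser15), p53 and p21. Bands quantified by densitometry against β-actin; mean ± SD of three experiments.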

Histone deacetylase 1 = Histone deacetylase 1 (Homo sapiens, UniProt Q13547); test: Inhibition of recombinant human HDAC1 using Boc-Lys (Ac)-AMC as substrate after 60 mins by fluorometric analysis
Histone deacetylase 1, sequence (Q13547 whole entry): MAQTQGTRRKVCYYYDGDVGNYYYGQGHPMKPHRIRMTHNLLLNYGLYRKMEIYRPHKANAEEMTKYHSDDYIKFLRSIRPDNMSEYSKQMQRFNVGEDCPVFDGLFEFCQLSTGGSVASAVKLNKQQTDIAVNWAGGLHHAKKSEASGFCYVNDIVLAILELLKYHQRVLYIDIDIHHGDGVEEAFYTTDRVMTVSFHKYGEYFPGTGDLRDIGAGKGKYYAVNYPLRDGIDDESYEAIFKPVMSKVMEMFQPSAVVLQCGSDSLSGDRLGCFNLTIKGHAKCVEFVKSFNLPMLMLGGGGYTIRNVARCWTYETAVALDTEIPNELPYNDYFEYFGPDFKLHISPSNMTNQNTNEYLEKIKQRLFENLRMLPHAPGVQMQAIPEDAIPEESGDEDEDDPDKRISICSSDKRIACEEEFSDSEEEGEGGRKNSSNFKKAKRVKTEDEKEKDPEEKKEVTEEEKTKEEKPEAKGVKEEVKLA

HCT-116 [6] = test: Induction of DNA damage in human HCT116 cells assessed as histone H2AX phosphorylation at S139 after 12 hrs by western blot analysis; assay type: functional, cell-based
Method in brief: (§2)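 DNA-damage marker. HCT116 cells treated 12 h with compound or vehicle. Lysates immunoblotted with anti-H2AX S139ph, and β-actin served as the control. Relative levels were obtained by densitometric scanning; means ± SD of three separate experiments.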

HCT-116 [7] = test: Potency index, ratio of SAHA IC50 to compound IC50 for human HCT116 cells; assay type: functional
Method in brief: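 HCT116 cells seeded at 10^4 cells/ml and adhered overnight, then treated 48 h over a concentration series with 0.1% DMSO as control. MTT readout; IC50 derived from inhibition % = (1 − OD treated/OD control) × 100, three independent measurements. Index = SAHA IC50 ÷ compound IC50.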

SW480 = test: Antiproliferative activity against human SW480 cells assessed as cell viability after 48 hrs by MTT assay; assay type: functional, cell-based; details: SW480, 48 h
HCT-116 [8] = test: Induction of DNA damage in human HCT116 cells assessed as histone H2AX phosphorylation at S139 at 1 to 5 uM after 12 hrs by western blot analysis; assay type: functional, cell-based; method in brief: as §2
HCT-116 [9] = test: Induction of caspase-3 cleavage in human HCT116 cells at 1 to 5 uM after 48 hrs by western blot analysis; assay type: functional, cell-based
Method in brief: (§3)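 HCT116 cells treated 48 h with or without compound. Western blots probed for Bax, Bcl-2, cleaved caspase-3 and PARP. Band intensities relative to β-actin by densitometry; means ± SD from three separate experiments.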

[10] = target: Cellular tumor antigen p53 (Homo sapiens) (UniProt P04637); test: Induction of p53 activation in human HCT116 cells assessed as upregulation of p21 expression at 0.1 to 5 uM after 12 hrs by western blot analysis; assay type: cell-based; details: HCT-116; method in brief: as §1
[11] = Antitumor activity against human HCT116 cells xenografted in BALB/c mouse assessed as tumor weight at 90 mg/kg, po measured twice per week over 22 days (reference value: 1.38 +/- 0.13 g); assay type: functional, HCT-116
HCT-116 [12] = test: Induction of apoptosis in human HCT116 cells at 5 uM after 48 hrs by annexin V-FITC/propidium iodide staining-based flow cytometric analysis; assay type: functional
Method in brief: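 HCT116 cells cultured overnight, then exposed in triplicate for 48 h to 0.1, 1.0 or 5.0 µM, SAHA 5.0 µM or vehicle. Stained with FITC-Annexin V/PI for 15 min at room temperature.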

HCT-116 [13] = test: Induction of PARP cleavage in human HCT116 cells at 1 to 5 uM after 48 hrs by western blot analysis; assay type: functional, cell-based; method in brief: as §3
[14] = Cytotoxicity against rat IEC-18 cells assessed as survival after 48 hrs by MTT assay; assay type: cell-based
Method in brief: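 HCT116 and rat IEC-18 cells incubated 48 h over a 0–5 µM range. Viability measured by MTT and expressed as % of control. GI50 taken from the inhibition curves; three independent experiments.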

[15] = target: Cellular tumor antigen p53 (Homo sapiens) (UniProt P04637); test: Activation of p53 in human HCT116 cells assessed as p53 phosphorylation at ser15 residue at 0.1 to 5 uM after 12 hrs by western blot analysis; assay type: cell-based; details: HCT-116; method in brief: as §1
[16] = target: Cellular tumor antigen p53 (Homo sapiens) (UniProt P04637); test: Activation of p53 in human HCT116 cell at 0.1 to 5 uM after 12 hrs by western blot analysis; assay type: cell-based; details: HCT-116; method in brief: as §1

SMILES: COc1ccc2c(c1)[nH]c1c(C)nccc12 [HARMINE]
- IC50 [1]: 46.7 µM
- IC50 (Histone deacetylase): > 10 µM
- IC50 [2]: 42.8 µM
- Activity (HCT-116 [3]): Active
- IC50 (LoVo): 53.2 µM

- IC50 [4]: 0.15 µM
- IC50 (Histone deacetylase 8): 0.57 µM
- Activity [5]: Active
- IC50 (Histone deacetylase): 0.51 µM
- IC50 (Histone deacetylase 1): 0.24 µM
- IC50 (SW480): 3.15 µM
- IC50 (LoVo): 3.02 µM
SMILES: COc1ccc(-c2nc(NC(=O)NCCCC(=O)NO)cc3c4ccccc4n(C)c23)cc1
- IC50 [1]: 1.33 µM
- Activity (HCT-116 [6]): Dose-dependent effect
- Ratio IC50 (HCT-116 [7]): 4
- IC50 [2]: 1.93 µM
- Activity (HCT-116 [8]): Active

- Activity [10]: Active
- Activity [15]: inactive
- Activity [16]: inactive
SMILES: O=C(CCCCCCC(=O)Nc1ccccc1)NO [VORINOSTAT]
- Activity (HCT-116 [9]): Active
- GI50 [1]: 4.64 µM
- Activity [11]: 0.62 g
- Activity (HCT-116 [12]): 34.3%
- Activity (HCT-116 [13]): Active
- Activity (HCT-116 [8]): Active
- GI50 at 48 h [14]: 9.95 µM
